According to article PMC5553891 (Neurochemistry international, 2013):
Where two headings read alike, the source gives them in different places.

Experiments:
dSERT [1] = target: T1, dSERT (Drosophila melanogaster, UniProt P51905); experiment: two-electrode voltage clamp of 5-HT-induced current in Xenopus oocytes; assay type: cell-based; conditions: 10 μM 5-HT, ND96, −50 mV, room temperature
T1 sequence (P51905 1-622): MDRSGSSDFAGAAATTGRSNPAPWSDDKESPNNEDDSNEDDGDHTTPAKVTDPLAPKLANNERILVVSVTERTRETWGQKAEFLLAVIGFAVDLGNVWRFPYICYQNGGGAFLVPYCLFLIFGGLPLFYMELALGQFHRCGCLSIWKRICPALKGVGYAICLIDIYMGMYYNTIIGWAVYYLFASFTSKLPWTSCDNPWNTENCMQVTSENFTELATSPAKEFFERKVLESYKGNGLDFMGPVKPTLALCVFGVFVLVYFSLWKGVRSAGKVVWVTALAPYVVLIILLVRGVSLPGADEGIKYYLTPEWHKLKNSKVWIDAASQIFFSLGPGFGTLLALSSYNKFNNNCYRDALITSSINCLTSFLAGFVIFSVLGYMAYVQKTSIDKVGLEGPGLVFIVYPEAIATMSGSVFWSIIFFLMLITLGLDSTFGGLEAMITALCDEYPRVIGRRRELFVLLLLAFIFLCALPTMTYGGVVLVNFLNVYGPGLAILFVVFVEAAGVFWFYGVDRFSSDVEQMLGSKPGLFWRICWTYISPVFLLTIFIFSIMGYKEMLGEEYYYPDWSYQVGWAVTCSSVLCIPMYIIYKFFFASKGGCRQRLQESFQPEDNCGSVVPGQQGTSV

dSERT [2] = target: T1, dSERT; experiment: inhibition of [3H]5-HT uptake in Xenopus oocytes; assay type: cell-based
Outline: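 Xenopus oocytes: defolliculated in collagenase A, kept at 18°C in supplemented ND96, injected with 50 ng dSERT cRNA, used 2–4 days later. Uptake ran 20 min in ND96 with 200 nM [3H]5-HT plus increasing competitor. Stopped by removal and six ND96 washes; SDS-solubilised at 60°C, 2 h; scintillation counted. Uninjected same-batch oocytes subtracted; normalised to no-drug control; one-site competition fit.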

[3] = read-out: Ki (μM ± SEM) / dSERT, 200 nM [3H]5-HT, 20 min, ND96

CCN(CC)Cc1cc(Nc2ccnc3cc(Cl)ccc23)ccc1O [Amodiaquin]
% inhibition of I5HT at 100 μM (dSERT [1]): amodiaquin, which did not impact 5-HT uptake, was as affective as quinine

CCN(CC)CCCC(C)Nc1ccnc2cc(Cl)ccc12 (stereo not shown) [Chloroquine]
% inhibition of I5HT at 100 μM (dSERT [1]): quinidine > cinchonine > quinacrine > chloroquine > quinine = amodiaquin = cinchonidine

C=C[C@H]1CN2CC[C@H]1C[C@H]2[C@H](O)c1ccnc2ccccc12 [Cinchonidine]
Ki (dSERT [2]; [3]): 330 ± 19 µM

C=C[C@H]1C[N@@]2CC[C@H]1C[C@@H]2[C@@H](O)c1ccnc2ccccc12 [Cinchonine]
Ki (dSERT [2]; [3]): 6.4 ± 0.05 µM

C=C[C@H]1C[N@@]2CC[C@H]1C[C@@H]2[C@@H](O)c1ccnc2ccc(OC)cc12 [Quinidine]
Ki (dSERT [2]): 1.8 ± 0.11 µM

C=C[C@H]1C[N@@]2CC[C@H]1C[C@H]2[C@H](O)c1ccnc2ccc(OC)cc12 [Quinine]
Ki (dSERT [2]): 102 ± 24 µM

CCN(CC)CCCC(C)Nc1c2ccc(Cl)cc2nc2ccc(OC)cc12 (stereo not shown) [quinacrine]
% inhibition of I5HT at 100 μM (dSERT [1]): quinidine > cinchonine > quinacrine > chloroquine > quinine = amodiaquin = cinchonidine
